Assay [1] is described as follows: Cytotoxicity against human Bel7402 cells by MTT assay. As to conditions: Bel-7402.
Assay [2] deals with Pseudomonas. Nature of the assay: Antibacterial activity against Pseudomonas lachrymans ATCC 11921 by modified broth dilution method. It is filed as functional. An outline of the steps:
(§1)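 MIC read in 96-well plates by a modified broth dilution test; streptomycin sulfate as positive control.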
In general terms: In broth dilution the organism is exposed to a series of concentrations in liquid medium.

The test system of assay [3] is Bacillus subtilis. Nature of the assay: Antibacterial activity against Bacillus subtilis ATCC 11562 by modified broth dilution method. It is filed as functional. An outline of the steps: as §1
The subject of assay [4] is A2780. Nature of the assay: Cytotoxicity against human A2780 cells by MTT assay.
Assay [5] concerns A549. Nature of the assay: Cytotoxicity against human A549 cells by MTT assay. It is filed as functional, cell-based. (Tetrazolium dyes change colour on reduction, which living cells bring about.)
Assay [6] relates to Ralstonia solanacearum. The assay is described as follows: Antibacterial activity against Ralstonia solanacearum ATCC 11696 by modified broth dilution method. It is filed as functional.
Assay [7] relates to Agrobacterium tumefaciens. The assay is described as follows: Antibacterial activity against Agrobacterium tumefaciens No.8 ATCC 11158 by modified broth dilution method. It is filed as functional. An outline of the steps: as §1
The nature of assay [8]: Cytotoxicity against human BGC823 cells by MTT assay. Particulars: BGC-823.
For assay [9], the system named is Xanthomonas vesicatoria. The assay is described as follows: Antibacterial activity against Xanthomonas vesicatoria ATCC 11633 by modified broth dilution method. It is filed as functional. An outline of the steps:
as §1

Assay [10] concerns Staphylococcus haemolyticus. The assay is described as follows: Antibacterial activity against Staphylococcus haemolyticus ATCC 29970 by modified broth dilution method. The assay is classed as functional. Put shortly: as §1
Assay [11] has as its system Pyricularia oryzae. Nature of the assay: Antifungal activity against Magnaporthe oryzae assessed as inhibition of spore germination incubated for 8 hrs. It is filed as functional, organism-based.
A short description of assay [12]: Cytotoxicity against human HCT8 cells by MTT assay. Particulars: HCT-8.

SMILES strings stand for the structures. In brackets after ≈: the same amount, converted by molar mass.

Take `Oc1cccc2c1[C@@H](O)[C@H]1O[C@H]1C21Oc2cccc3cccc(c23)O1`: the half-maximal inhibitory concentration (IC50) (in general, the point on the concentration scale where inhibition reaches its midpoint) in assay [1] is greater than 10 µM; in assay [4] it was greater than 10 µM; in assay [5], greater than 10 µM; in assay [8], greater than 10 µM; in assay [11], 32.3 µg/mL (≈ 96.6 µM); in assay [12], greater than 10 µM. In addition, the MIC (usually the smallest concentration in the dilution series that meets the test's criterion for growth inhibition) in [2] is 37.5 µg/mL (≈ 112 µM); in assay [3] it was 25 µg/mL (≈ 74.8 µM); in assay [6] it was 37.5 µg/mL (≈ 112 µM); in assay [7], 37.5 µg/mL (≈ 112 µM); in assay [9] it was 37.5 µg/mL (≈ 112 µM); in assay [10], 25 µg/mL (≈ 74.8 µM).
As to `O=C1C=C[C@H](O)[C@@]23O[C@@]12C1(Oc2cccc4cccc(c24)O1)[C@H](O)[C@@H](O)[C@@H]3O`, the IC50 is greater than 10 µM in [1]; greater than 10 µM in assay [4]; greater than 10 µM in assay [5]; greater than 10 µM in assay [8]; greater than 200 µg/mL in assay [11]; greater than 10 µM in assay [12]. Besides, the MIC in assay [2] was found to be 150 µg/mL (≈ 390 µM); in assay [3] it was 200 µg/mL (≈ 520 µM); in assay [6], 200 µg/mL (≈ 520 µM); in assay [7], 200 µg/mL (≈ 520 µM); in [9], 150 µg/mL (≈ 390 µM); in assay [10], 200 µg/mL (≈ 520 µM).
On to `O=C1C[C@@H](O)[C@H](O)[C@@]23O[C@@]12C1(Oc2cccc4cccc(c24)O1)[C@@H]1O[C@@H]1[C@@H]3O`, for which the IC50 in assay [1] is 3.3 µM; in [4] it was 5.8 µM; in [5] it was 3.2 µM; in [8], 3.3 µM; in [11], greater than 200 µg/mL; in [12], 1.7 µM. Moreover, the MIC in [2], in assay [3], in [6], in assay [7], in assay [9] and in assay [10] was 75 µg/mL (≈ 195 µM) each time.
As for `CO[C@@H]1CC(=O)[C@]23O[C@]2([C@@H](O)[C@H]2O[C@H]2C32Oc3cccc4cccc(c34)O2)[C@H]1O`, the IC50 in [1] is 6.4 µM; in assay [4], greater than 10 µM; in assay [5] it was 8.7 µM; in assay [8], greater than 10 µM; in assay [11] it was greater than 200 µg/mL; in [12] it was greater than 10 µM. The MIC in assay [2] was found to be 37.5 µg/mL (≈ 94.1 µM); in [3], 37.5 µg/mL (≈ 94.1 µM); in assay [6], 37.5 µg/mL (≈ 94.1 µM); in assay [7] it was 50 µg/mL (≈ 126 µM); in assay [9] it was 37.5 µg/mL (≈ 94.1 µM); in assay [10], 50 µg/mL (≈ 126 µM).
On to `Oc1ccc(O)c2c1[C@@H](O)[C@H]1O[C@H]1C21Oc2cccc3cccc(c23)O1`, for which the IC50 in [1] was greater than 10 µM; in [4] it was greater than 10 µM; in [5], greater than 10 µM; in assay [8], greater than 10 µM; in assay [11], 76.7 µg/mL (≈ 219 µM); in [12] it was greater than 10 µM. For the same molecule, the MIC in [2] stood at 200 µg/mL (≈ 571 µM); in assay [3], 100 µg/mL (≈ 285 µM); in assay [6], 250 µg/mL (≈ 714 µM); in assay [7], 250 µg/mL (≈ 714 µM); in [9] it was 200 µg/mL (≈ 571 µM); in assay [10] it was 250 µg/mL (≈ 714 µM).
Regarding `O=C1C[C@@H](O)C2(Oc3cccc4cccc(c34)O2)c2c(O)ccc(O)c21`, the IC50 was greater than 10 µM in [1]; greater than 10 µM in [4]; greater than 10 µM in assay [5]; greater than 10 µM in assay [8]; 64.8 µg/mL (≈ 185 µM) in assay [11]; greater than 10 µM in assay [12]. The MIC in [2] came out at 37.5 µg/mL (≈ 107 µM); in [3] it was 37.5 µg/mL (≈ 107 µM); in assay [6], 37.5 µg/mL (≈ 107 µM); in assay [7], 37.5 µg/mL (≈ 107 µM); in assay [9] it was 50 µg/mL (≈ 143 µM); in assay [10], 50 µg/mL (≈ 143 µM).
On to `Oc1ccc(O)c2c1C=C[C@@H](O)C21Oc2cccc3cccc(c23)O1`, for which the half-maximal inhibitory concentration (IC50) was greater than 10 µM in [1]; greater than 10 µM in assay [4]; greater than 10 µM in assay [5]; greater than 10 µM in assay [8]; 35.9 µg/mL (≈ 107 µM) in assay [11]; greater than 10 µM in assay [12]. The MIC is 25 µg/mL (≈ 74.8 µM) in assay [2]; 50 µg/mL (≈ 150 µM) in assay [3]; 37.5 µg/mL (≈ 112 µM) in assay [6]; 37.5 µg/mL (≈ 112 µM) in [7]; 37.5 µg/mL (≈ 112 µM) in [9]; 37.5 µg/mL (≈ 112 µM) in assay [10].
For the molecule `O=C1C(Cl)=CC2(Oc3cccc4cccc(c34)O2)[C@]23O[C@]12[C@H](O)CCC3=O`, the IC50 was found to be 2.5 µM in assay [1]; 1.3 µM in assay [4]; 1.6 µM in assay [5]; 2.6 µM in [8]; 9.1 µg/mL (≈ 23.7 µM) in [11]; 4.2 µM in assay [12]. In addition, the MIC was determined as 25 µg/mL (≈ 65 µM) in [2]; 50 µg/mL (≈ 130 µM) in assay [3]; 25 µg/mL (≈ 65 µM) in assay [6]; 25 µg/mL (≈ 65 µM) in [7]; 25 µg/mL (≈ 65 µM) in assay [9]; 25 µg/mL (≈ 65 µM) in [10].
Turning to `O[C@@H]1[C@@H](O)C2(Oc3cccc4cccc(c34)O2)[C@@]23O[C@@]2([C@@H](O)C=C[C@H]3O)[C@H]1O`, the IC50 in assay [1] is greater than 10 µM; in [4], greater than 10 µM; in [5] it was greater than 10 µM; in [8], greater than 10 µM; in [11], greater than 200 µg/mL; in assay [12] it was greater than 10 µM. For the same molecule, the minimum inhibitory concentration (MIC) in assay [2], in assay [3], in assay [6], in [7], in assay [9] and in [10] was greater than 250 µg/mL throughout.
In the case of `O[C@@H]1[C@@H](O)C2(Oc3cccc4cccc(c34)O2)[C@@]23O[C@@]2([C@@H](O)CC[C@H]3O)[C@H]1O`, the IC50 in [1] was greater than 10 µM; in assay [4], greater than 10 µM; in assay [5], greater than 10 µM; in assay [8], greater than 10 µM; in assay [11] it was greater than 200 µg/mL; in assay [12] it was greater than 10 µM. The MIC in assay [2], in assay [3], in [6], in [7], in assay [9] and in [10] was greater than 250 µg/mL throughout.
As to `O=C1C=C[C@H](O)[C@@]23O[C@@]12C1(Oc2cccc4cccc(c24)O1)[C@@H]1O[C@@H]1[C@@H]3O`, the half-inhibitory concentration (IC50) is 5.1 µM in assay [1]; greater than 10 µM in assay [4]; 8.8 µM in assay [5]; greater than 10 µM in assay [8]; 105 µg/mL (≈ 287 µM) in [11]; greater than 10 µM in assay [12]. The MIC in assay [2], in assay [3], in assay [6], in assay [7], in [9] and in assay [10] was 50 µg/mL (≈ 136 µM) each time.
`COC(=O)Nc1nc2ccccc2[nH]1` [CARBENDAZIM]: the IC50 in assay [11] was determined as 6.3 µg/mL (≈ 33 µM).
As to `CN[C@@H]1[C@H](O[C@H]2[C@H](O[C@H]3[C@H](O)[C@@H](O)[C@H](N=C(N)N)[C@@H](O)[C@@H]3N=C(N)N)O[C@@H](C)[C@]2(O)C=O)O[C@@H](CO)[C@H](O)[C@H]1O.CN[C@@H]1[C@H](O[C@H]2[C@H](O[C@H]3[C@H](O)[C@@H](O)[C@H](N=C(N)N)[C@@H](O)[C@@H]3N=C(N)N)O[C@@H](C)[C@]2(O)C=O)O[C@@H](CO)[C@H](O)[C@H]1O.O=S(=O)(O)O.O=S(=O)(O)O.O=S(=O)(O)O` [STREPTOMYCIN SULFATE], the MIC in assay [2] worked out at 7.5 µg/mL; in [3], 5 µg/mL; in [6], 5 µg/mL; in [7], 5 µg/mL; in assay [9], 10 µg/mL; in assay [10] it was 5 µg/mL.

Values taken from ChEMBL document CHEMBL3352444, “Bioactive spirobisnaphthalenes from the endophytic fungus Berkleasmium sp” (J Nat Prod, 2014).
